Measurements published in ChEMBL document CHEMBL3098105, “7,7'-Diazaindirubin--a small molecule inhibitor of casein kinase 2 in vitro and in cells” (Bioorg Med Chem, 2014).
Calls of active or inactive are those of the source. The calls are words filed in the database; no cut-off is given here.

Key:
OVCAR-8 = assay: Antiproliferative activity against human OVCAR8 cells after 3 days by sulforhodamine B assay; type: functional; details: OVCAR-8, 72 h
How it was run: (§1)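 Tested in the NCI 60 cell line panel. GI50 is the concentration giving 50% inhibition of cell growth, and values are the mean of two series of tests.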

NCI-H522 = assay: Antiproliferative activity against human NCI-H522 cells after 3 days by sulforhodamine B assay; type: functional; details: NCI-H522, 72 h; how it was run: as §1
[1] = molecular target: Serine/threonine-protein kinase tousled-like 2 (Homo sapiens) (UniProt Q86UE8); assay: Inhibition of human TLK2 assessed as residual activity at 1 uM relative to control
[2] = molecular target: Serine/threonine-protein kinase TAO2 (Homo sapiens) (UniProt Q9UL54); assay: Inhibition of human TAO2 assessed as residual activity at 1 uM relative to control
[3] = molecular target: Serine/threonine-protein kinase Sgk3 (Homo sapiens) (UniProt Q96BR1); assay: Inhibition of human SGK3 assessed as residual activity at 1 uM relative to control
[4] = molecular target: Mitogen-activated protein kinase 13 (Homo sapiens) (UniProt O15264); assay: Inhibition of human SAPK4 assessed as residual activity at 1 uM relative to control
[5] = molecular target: Ribosomal protein S6 kinase alpha-1 (Homo sapiens) (UniProt Q15418); assay: Inhibition of human Rsk1 assessed as residual activity at 1 uM relative to control
MCF7 [6] = assay: Induction of late stage apoptosis in human MCF7 cells expressing CK2 at 0.25 to 4 uM after 24 hrs using propidium iodide/annexin V staining by FACS analysis; type: functional, cell-based
How it was run: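 MCF7 cells were then treated for 24 h, stained with FITC-annexin V in HEPES pH 7.4 binding buffer with 1.8 mM CaCl2 (15 min, dark, room temperature), then with PI (10 min), and analysed by FACS.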

MCF7 [7] = assay: Cell cycle arrest in human MCF7 cells assessed as accumulation at G1 phase at 1 uM after 24 hrs using propidium iodide staining by FACS analysis (reference value: 57.74%); type: functional
[8] = molecular target: Casein kinase II (Homo sapiens) (UniProt P67870+P68400+P19784); assay: Inhibition of CK2 in human MCF7 cells assessed as reduction of Akt phosphorylation at S473 at 0.25 to 8 uM after 2 hrs by Western blot analysis; type: cell-based
How it was run: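 Cells were lysed in urea lysis buffer (6 M urea, NaF, Na3VO4, protease inhibitors). 20–40 µg protein was run on 10% SDS-PAGE and detected by ECL. Primary antibodies (pAkt S473, PARP, β-actin loading control) were used at 1:1000 overnight at 4 °C. DMSO was the vehicle control. For the pAkt blots, cells were treated for 2 h with Ly294002 as positive control.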

[9] = molecular target: Protein kinase C beta type (Homo sapiens) (UniProt P05771); assay: Inhibition of human PKCbeta1 assessed as residual activity at 1 uM relative to control
Homo sapiens = species on record: Homo sapiens; assay: Inhibition of human PKA assessed as residual activity at 1 uM relative to control
[10] = molecular target: Serine/threonine-protein kinase pim-2 (Homo sapiens) (UniProt Q9P1W9); assay: Inhibition of human Pim-2 assessed as residual activity at 1 uM relative to control
[11] = molecular target: SRSF protein kinase 3 (Homo sapiens) (UniProt Q9UPE1); assay: Inhibition of human MSSK1 assessed as residual activity at 1 uM relative to control
[12] = molecular target: Ribosomal protein S6 kinase alpha-5 (Homo sapiens) (UniProt O75582); assay: Inhibition of human MSK1 assessed as residual activity at 1 uM relative to control
[13] = molecular target: Serine/threonine-protein kinase MARK1 (Homo sapiens) (UniProt Q9P0L2); assay: Inhibition of human MARK1 assessed as residual activity at 1 uM relative to control
[14] = molecular target: Serine/threonine-protein kinase haspin (Homo sapiens) (UniProt Q8TF76); assay: Inhibition of human Haspin assessed as residual activity at 1 uM relative to control
[15] = molecular target: Glycogen synthase kinase-3 alpha (Homo sapiens) (UniProt P49840); assay: Inhibition of human GSK3alpha assessed as residual activity at 1 uM relative to control
[16] = molecular target: Tyrosine-protein kinase Fyn (Homo sapiens) (UniProt P06241); assay: Inhibition of human Fyn assessed as residual activity at 1 uM relative to control
[17] = molecular target: Vascular endothelial growth factor receptor 3 (Homo sapiens) (UniProt P35916); assay: Inhibition of human Flt4 assessed as residual activity at 1 uM relative to control
[18] = molecular target: Fibroblast growth factor receptor 2 (Homo sapiens) (UniProt P21802); assay: Inhibition of human FGFR2 assessed as residual activity at 1 uM relative to control
[19] = molecular target: Myotonin-protein kinase (Homo sapiens) (UniProt Q09013); assay: Inhibition of human DMPK assessed as residual activity at 1 uM relative to control
[20] = molecular target: Cyclin-dependent kinase 2/cyclin E1 (Homo sapiens) (UniProt P24864+P24941); assay: Inhibition of human CDK2/cyclinE assessed as residual activity at 1 uM relative to control; type: protein-complex assay
[21] = molecular target: Mitogen-activated protein kinase kinase kinase 5 (Homo sapiens) (UniProt Q99683); assay: Inhibition of human ASK1 assessed as residual activity at 1 uM relative to control
[22] = molecular target: Tyrosine-protein kinase Fgr (Homo sapiens) (UniProt P09769); assay: Inhibition of FGR (unknown origin) assessed as residual activity at 10 uM relative to control
[23] = molecular target: Focal adhesion kinase 1 (Homo sapiens) (UniProt Q05397); assay: Inhibition of FAK fl (unknown origin) assessed as residual activity at 10 uM relative to control

Sequence of Myotonin-protein kinase (Homo sapiens) (Q09013 whole entry): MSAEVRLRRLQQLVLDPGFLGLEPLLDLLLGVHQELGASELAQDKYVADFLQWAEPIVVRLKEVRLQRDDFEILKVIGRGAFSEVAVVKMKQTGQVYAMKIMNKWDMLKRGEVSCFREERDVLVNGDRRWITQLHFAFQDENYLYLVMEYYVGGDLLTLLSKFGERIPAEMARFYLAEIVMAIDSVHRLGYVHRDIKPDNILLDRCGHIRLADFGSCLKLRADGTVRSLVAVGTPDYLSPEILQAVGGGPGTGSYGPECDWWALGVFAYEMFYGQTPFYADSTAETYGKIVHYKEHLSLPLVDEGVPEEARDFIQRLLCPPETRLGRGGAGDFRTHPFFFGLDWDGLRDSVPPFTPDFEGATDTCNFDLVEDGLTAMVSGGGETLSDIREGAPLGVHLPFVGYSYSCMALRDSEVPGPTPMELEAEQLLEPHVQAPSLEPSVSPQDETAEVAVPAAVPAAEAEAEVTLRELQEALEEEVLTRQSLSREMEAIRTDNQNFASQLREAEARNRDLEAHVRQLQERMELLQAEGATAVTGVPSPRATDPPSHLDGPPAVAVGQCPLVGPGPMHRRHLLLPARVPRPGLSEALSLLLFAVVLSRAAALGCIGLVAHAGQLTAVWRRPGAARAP
Sequence of Glycogen synthase kinase-3 alpha (Homo sapiens) (P49840 2-483 limits assumed): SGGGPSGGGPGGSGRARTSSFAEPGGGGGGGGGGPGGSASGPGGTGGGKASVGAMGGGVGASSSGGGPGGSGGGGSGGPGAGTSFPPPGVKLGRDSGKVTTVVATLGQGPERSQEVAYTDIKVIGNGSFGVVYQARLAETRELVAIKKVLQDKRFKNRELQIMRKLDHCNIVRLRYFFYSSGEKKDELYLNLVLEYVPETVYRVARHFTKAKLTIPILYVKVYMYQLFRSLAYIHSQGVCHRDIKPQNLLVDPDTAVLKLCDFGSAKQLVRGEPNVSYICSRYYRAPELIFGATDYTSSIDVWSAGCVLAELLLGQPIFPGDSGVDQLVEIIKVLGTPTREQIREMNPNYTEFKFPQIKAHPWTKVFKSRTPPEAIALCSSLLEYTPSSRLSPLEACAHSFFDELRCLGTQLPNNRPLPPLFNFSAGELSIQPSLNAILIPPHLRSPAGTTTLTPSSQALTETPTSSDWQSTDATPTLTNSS
Sequence of Serine/threonine-protein kinase TAO2 (Homo sapiens) (Q9UL54 whole entry): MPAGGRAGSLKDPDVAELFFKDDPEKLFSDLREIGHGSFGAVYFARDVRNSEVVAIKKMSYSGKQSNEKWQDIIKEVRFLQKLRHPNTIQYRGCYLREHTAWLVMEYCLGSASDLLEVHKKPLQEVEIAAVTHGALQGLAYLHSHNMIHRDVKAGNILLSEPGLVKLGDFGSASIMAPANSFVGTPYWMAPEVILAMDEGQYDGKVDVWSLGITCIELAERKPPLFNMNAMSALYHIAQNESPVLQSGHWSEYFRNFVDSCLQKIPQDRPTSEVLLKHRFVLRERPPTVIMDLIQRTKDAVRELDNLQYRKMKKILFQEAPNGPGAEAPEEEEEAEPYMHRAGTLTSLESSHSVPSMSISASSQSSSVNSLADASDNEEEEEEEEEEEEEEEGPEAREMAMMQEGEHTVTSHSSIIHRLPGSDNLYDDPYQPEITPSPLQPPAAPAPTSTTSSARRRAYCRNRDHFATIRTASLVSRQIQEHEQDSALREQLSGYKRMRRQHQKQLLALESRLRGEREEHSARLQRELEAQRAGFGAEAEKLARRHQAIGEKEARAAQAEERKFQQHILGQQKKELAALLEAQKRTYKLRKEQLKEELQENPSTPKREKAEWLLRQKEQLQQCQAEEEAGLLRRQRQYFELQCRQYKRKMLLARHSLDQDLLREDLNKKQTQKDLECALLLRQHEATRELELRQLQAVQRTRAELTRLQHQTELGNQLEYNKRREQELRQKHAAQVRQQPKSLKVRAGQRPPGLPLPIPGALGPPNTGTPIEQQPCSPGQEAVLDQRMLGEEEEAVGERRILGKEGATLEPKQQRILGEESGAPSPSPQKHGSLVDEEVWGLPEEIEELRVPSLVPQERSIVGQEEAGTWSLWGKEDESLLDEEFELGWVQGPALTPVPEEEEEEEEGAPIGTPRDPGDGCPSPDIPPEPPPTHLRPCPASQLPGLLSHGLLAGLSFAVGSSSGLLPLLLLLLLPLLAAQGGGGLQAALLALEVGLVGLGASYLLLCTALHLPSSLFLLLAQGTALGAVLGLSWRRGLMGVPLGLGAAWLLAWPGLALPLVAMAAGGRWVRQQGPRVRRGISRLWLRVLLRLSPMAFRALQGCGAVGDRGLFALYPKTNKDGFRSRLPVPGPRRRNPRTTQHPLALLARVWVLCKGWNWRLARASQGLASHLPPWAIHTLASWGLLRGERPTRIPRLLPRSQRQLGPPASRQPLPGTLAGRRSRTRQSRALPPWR
Sequence of Fibroblast growth factor receptor 2 (Homo sapiens) (P21802 22-821 limits assumed): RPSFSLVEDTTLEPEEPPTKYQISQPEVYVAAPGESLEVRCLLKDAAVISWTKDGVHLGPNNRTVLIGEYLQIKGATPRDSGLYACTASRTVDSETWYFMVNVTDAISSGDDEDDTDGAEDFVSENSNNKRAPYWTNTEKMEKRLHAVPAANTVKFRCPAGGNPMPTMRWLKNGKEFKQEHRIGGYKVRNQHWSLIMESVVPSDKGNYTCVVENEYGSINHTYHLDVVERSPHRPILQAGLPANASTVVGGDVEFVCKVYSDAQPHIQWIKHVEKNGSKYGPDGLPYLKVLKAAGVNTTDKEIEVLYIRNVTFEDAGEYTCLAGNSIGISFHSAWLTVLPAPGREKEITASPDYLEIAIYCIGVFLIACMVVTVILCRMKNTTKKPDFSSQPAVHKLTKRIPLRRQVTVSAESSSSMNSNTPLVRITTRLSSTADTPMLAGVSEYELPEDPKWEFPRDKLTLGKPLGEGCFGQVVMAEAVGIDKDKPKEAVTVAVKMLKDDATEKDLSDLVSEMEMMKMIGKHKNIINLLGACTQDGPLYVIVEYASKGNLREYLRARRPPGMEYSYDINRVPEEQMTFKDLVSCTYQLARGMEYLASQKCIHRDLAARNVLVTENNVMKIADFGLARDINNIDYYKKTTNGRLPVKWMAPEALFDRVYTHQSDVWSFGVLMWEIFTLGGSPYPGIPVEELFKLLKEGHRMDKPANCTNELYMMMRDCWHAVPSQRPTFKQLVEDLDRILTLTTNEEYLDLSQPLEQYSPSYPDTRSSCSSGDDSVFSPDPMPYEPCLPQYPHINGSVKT
Sequence of Mitogen-activated protein kinase kinase kinase 5 (Homo sapiens) (Q99683 whole entry): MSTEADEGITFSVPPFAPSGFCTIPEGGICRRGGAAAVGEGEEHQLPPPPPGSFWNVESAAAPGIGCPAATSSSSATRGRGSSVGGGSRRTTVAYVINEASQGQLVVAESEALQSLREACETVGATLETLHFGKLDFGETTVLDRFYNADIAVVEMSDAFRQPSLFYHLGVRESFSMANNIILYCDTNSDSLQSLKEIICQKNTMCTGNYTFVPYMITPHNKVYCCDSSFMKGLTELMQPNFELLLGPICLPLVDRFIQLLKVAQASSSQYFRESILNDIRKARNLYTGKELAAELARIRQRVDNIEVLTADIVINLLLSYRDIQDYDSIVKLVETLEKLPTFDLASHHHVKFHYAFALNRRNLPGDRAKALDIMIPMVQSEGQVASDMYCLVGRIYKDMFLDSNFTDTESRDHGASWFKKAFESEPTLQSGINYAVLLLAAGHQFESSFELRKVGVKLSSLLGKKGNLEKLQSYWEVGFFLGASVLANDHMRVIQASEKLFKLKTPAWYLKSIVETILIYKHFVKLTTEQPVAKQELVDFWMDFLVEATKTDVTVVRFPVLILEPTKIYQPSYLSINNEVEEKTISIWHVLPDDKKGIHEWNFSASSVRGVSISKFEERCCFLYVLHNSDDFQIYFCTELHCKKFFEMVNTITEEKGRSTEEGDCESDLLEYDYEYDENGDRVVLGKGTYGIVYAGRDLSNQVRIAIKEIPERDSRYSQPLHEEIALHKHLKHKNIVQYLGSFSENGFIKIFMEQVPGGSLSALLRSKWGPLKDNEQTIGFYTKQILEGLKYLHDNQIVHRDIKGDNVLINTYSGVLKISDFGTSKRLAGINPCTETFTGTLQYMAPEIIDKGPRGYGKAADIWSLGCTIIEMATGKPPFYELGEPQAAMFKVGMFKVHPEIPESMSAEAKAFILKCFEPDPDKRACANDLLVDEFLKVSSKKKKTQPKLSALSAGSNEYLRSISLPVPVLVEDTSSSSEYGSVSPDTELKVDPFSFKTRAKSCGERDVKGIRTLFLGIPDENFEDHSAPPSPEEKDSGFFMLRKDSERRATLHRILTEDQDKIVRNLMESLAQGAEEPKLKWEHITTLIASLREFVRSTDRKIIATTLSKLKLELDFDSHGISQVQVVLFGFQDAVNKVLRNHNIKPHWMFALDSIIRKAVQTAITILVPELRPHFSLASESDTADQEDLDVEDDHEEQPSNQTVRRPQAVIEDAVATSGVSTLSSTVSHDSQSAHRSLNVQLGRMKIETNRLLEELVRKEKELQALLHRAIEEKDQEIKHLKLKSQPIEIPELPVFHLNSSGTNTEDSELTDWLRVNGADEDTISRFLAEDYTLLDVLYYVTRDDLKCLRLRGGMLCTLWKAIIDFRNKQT
Sequence of Tyrosine-protein kinase Fgr (Homo sapiens) (P09769 2-529 limits assumed): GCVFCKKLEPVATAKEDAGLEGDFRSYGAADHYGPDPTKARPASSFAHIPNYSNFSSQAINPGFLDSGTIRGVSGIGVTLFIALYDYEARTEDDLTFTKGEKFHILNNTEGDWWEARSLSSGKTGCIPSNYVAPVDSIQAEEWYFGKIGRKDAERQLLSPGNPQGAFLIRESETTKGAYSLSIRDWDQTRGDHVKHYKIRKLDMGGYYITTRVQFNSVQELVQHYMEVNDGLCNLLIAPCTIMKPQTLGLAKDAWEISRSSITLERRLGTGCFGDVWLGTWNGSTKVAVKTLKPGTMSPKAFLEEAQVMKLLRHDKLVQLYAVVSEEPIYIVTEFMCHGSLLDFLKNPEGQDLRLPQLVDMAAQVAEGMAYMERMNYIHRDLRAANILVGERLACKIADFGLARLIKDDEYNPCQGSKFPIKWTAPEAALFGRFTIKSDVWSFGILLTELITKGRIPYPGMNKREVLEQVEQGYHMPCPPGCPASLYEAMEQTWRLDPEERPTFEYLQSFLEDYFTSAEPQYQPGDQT

`O=C1Nc2ncccc2/C1=C1/Nc2ncccc2C1=O` gave a GI50 (OVCAR-8) of 1370 nM, a GI50 (NCI-H522) of 2180 nM and an Activity [1] of 103%. For the same compound, the Activity [2] was 88%, the Activity [3] was 113% and the Activity [4] was 115%. For the same compound, the Activity [5] was 114%, the Activity (MCF7 [6]) was “Active” and the Activity (MCF7 [7]) was 63.05%. The inhibition [8] was “Active”, the Activity [9] was 105% and the Activity (Homo sapiens) was 91%. For the same compound, the Activity [10] was 142%, the Activity [11] was 73% and the Activity [12] was 93%. For the same compound, the Activity [13] was 107%, the Activity [14] was 64% and the Activity [15] was 68%. The Activity [16] was 124%, the Activity [17] was 68% and the Activity [18] was 125%. For the same compound, the Activity [19] was 95%, the Activity [20] was 79% and the Activity [21] was 136%. It also gave an Activity [22] of 93% and an Activity [23] of 63%.
